Compound activity deposited in PubChem BioAssay by several laboratories.
In the library only some 1.8% were active in any assay of this set; here they are far more common.
NTR1 agonist: NTR1 (human) agonism; P30989; NTR1-U2OS beta-arrestin-GFP spot imaging, agonist mode; activation, % at 20 µM; actives 0.17% (n = 330,000); AID 493036;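 active means activation at or above 40% of the spot to cytoplasm intensity ratio, with at least 20 cells analyzed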;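 further: 0% = DMSO without peptide and 100% = 100 nM NTR1 peptide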
MC4R barr agon: human MC4R agonism via beta-arrestin. U2OS MC4R beta-arrestin complementation, luminescence; percent of melanotan II response, DMSO zero. activation, % at 8.9 µM. actives 0.98% (n = 360,000). AID 540308;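 active means activation above a per-plate cutoff, the mean activation of sample wells on that plate plus 3 SD, cut at about 8% in these data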
Target sequence (P32245 whole entry, looked up): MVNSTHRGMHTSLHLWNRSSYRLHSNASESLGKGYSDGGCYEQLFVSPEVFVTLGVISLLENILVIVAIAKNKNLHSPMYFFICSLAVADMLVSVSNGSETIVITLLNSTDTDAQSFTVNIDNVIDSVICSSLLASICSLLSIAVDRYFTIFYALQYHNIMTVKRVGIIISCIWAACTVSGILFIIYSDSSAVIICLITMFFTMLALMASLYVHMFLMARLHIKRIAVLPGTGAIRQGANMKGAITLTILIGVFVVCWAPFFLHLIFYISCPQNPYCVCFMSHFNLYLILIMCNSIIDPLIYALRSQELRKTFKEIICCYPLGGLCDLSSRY
MC4R antagonist: blocks human MC4R cAMP signaling. MC4R-expressing cells, MTII-stimulated cAMP, LANCE TR-FRET. AID 540295. actives 0.48% (n = 360,000). inhibition, % at 6.5 µM;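 active means inhibition above its plate's cutoff, the mean of tested wells on that plate plus 3 SD, cut at about 29% in these data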;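 further: 0% = Melanotan II alone and 100% = Melanotan II plus saturating MCL0020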
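System: U2OS cells stably expressing human melanocortin 4 receptor (MC4R). Reagent: Melanotan II challenge after compound preincubation. Doses: 6.5 µM. Times: 30-min compound, 1-h challenge, 1-h detection, room temperature. Measured by: TR-FRET with Eu-cAMP and labeled anti-cAMP, 671 nm. Replicates: singlicate.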
AI-2 QS modul: modulators of Vibrio harveyi AI-2 quorum sensing system; activity change, % at 7.5 µM; Vibrio harveyi JMH597 AI-2 luminescence/OD600 ratio, 9 h; active compounds read low; strain lacks LuxN and CqsS sensors; 0 = neutral-control median; actives 0.4% (n = 300,000); in the data active means activity change below about -75%, passing the limit was not always enough;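 further: luminescence divided by OD600 gain over 9 h not by final OD600 alone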
MC4R barr conf: human MC4R beta-arrestin agonism confirmation. AID 602192. shares compounds with MC4R barr agon. actives 31% (n = 2,400). activation, % at 8.9 µM. U2OS MC4R beta-arrestin recruitment, luminescence; scaled DMSO 0%, Melanotan II 100%;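 active means mean activation across replicates above the hit cutoff set in the earlier primary screen, cut at about 8% in these data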
MOR DOR agonist: OPRM1-OPRD1 heterodimer agonism counter-screen | activation, % at 9.2 µM | actives 5.8% (n = 2,400) | AID 602194 | U2OS PathHunter beta-arrestin, beta-gal luminescence; percent of deltorphin B response, DMSO zero | shares compounds with MC4R barr agon;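 active means mean activation across replicates exceeds the hit threshold derived in the earlier primary screen, cut at about 18% in these data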;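 further: 100% = deltorphin B at 0.9 µM final and 0% = DMSO alone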
The depositor's hits bear a star; . = not tested or not shown.

SMILES	NTR1 agonist	MC4R barr agon	MC4R antagonist	AI-2 QS modul	MC4R barr conf	MOR DOR agonist
N[C@@H](Cc1c[nH]c2ccccc12)c1nnc(SCc2ccccc2)o1	0	0	0	-7	.	.
N[C@@H](Cc1c[nH]c2ccccc12)c1nnc(SCc2ccc(Cl)cc2)o1	0	10*	-3	8	4	6
CCOc1cc(CNCCc2c[nH]c3ccccc23)cc(Cl)c1OCC	8	15*	5	11	17*	8
CCOc1c(Cl)cc(CNCCc2c[nH]c3ccccc23)cc1OC	5	-1	-1	7	.	.
C[N+]1(C)C2CC(OC(=O)C(CO)c3ccccc3)CC1C1OC12 (stereo unspecified)	-2	3	24	.	.	.
CCN(CC)CCO	-2	1	11	.	.	.
Clc1ccc(C[n+]2c(-c3ccccc3)cc(-c3ccccc3)cc2-c2ccccc2)cc1	25	16*	-4	35	20*	7
